A selection: hits, their analogues and other compounds. The true share with any hit is near 3.1%.
PRMT1 FP inh = blocks human protein arginine methyltransferase 1. 1.3% of 370,000 active. recombinant PRMT1, activity-based probe fluorescence polarization. inhibition, % at 2.79 µM. Q99873;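 active = inhibition above about 21% made by adding two undisclosed values, limit read from the data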
MBD2 inh = inhibitors of human MBD2 binding to methylated oligonucleotide | TR-FRET | inhibition, % at 4.4 µM | Q9UBB5 | AID 686964 | 0.31% of 370,000 active; in the data active = inhibition above about 13%
Target sequence (Q9UBB5 whole entry, looked up): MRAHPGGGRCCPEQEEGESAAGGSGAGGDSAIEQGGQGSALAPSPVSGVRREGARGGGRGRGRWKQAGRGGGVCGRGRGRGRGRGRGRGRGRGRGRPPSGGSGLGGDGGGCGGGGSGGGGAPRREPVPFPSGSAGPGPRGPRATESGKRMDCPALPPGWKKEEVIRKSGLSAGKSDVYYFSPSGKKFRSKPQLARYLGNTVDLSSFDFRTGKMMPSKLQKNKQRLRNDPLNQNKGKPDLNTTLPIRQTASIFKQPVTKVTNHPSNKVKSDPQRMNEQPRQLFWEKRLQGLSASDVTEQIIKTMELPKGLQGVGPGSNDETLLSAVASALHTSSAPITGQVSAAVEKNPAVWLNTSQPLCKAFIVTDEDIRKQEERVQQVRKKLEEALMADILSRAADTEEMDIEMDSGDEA
UHRF1 MBD2 ctr = blocks human UHRF1 binding to methylated DNA. Q96T88. UHRF1 binding to methylated oligo, TR-FRET. inhibition, % at 4.4 µM. 0.75% of 370,000 active; in the data active = inhibition above about 21%;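 note: UHRF1 SRA domain binding a hemimethylated CpG hairpin DNA probe; 0% = median of test compound wells and 100% = reference inhibitor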
RBBP9 inhibitor = inhibitors of human serine hydrolase RBBP9; recombinant RBBP9, FP-Rh probe fluorescence polarization; O75884; inhibition, % at 7.94 µM; 0.2% of 220,000 active; AID 1515;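 active = inhibition above the campaign mean of all tested compounds plus 3 SD, cut at about 14% in these data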;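 note: plate controls were DMSO wells with RBBP9 for no effect and wells lacking RBBP9 protein for full effect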
Target sequence (O75884 whole entry, looked up): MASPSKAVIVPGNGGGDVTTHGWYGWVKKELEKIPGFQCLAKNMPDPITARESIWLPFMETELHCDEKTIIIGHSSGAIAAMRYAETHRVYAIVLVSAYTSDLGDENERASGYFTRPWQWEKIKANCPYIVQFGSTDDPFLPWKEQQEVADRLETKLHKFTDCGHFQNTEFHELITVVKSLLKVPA
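Test system: recombinant human RBBP9. Quantity: 2.5 µM RBBP9 dispensing solution, before mixing. Detection: FP readout at 525/598 nm. Reagent: Serine-hydrolase probe FP-Rh, 375 nM pre-mixing. Measure: % inhibition. Control set: DMSO-treated enzyme wells and wells lacking RBBP9. Buffer or medium: Tris-NaCl-Pluronic buffer, pH 8.0. Times: preincubation 30 min plus labeling 45 min at 25 °C.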
LEDGF integ inh = blocks HIV-1 LEDGF/p75-dependent DNA integration. 0.64% of 370,000 active. inhibition, % at 3.7 µM. TR-FRET IN-LEDGF/p75 DNA integration, Eu/Cy5;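 active = inhibition above the screen-wide mean plus 3 SD, cut at about 13% in these data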;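 note: signal is the Cy5 over europium emission ratio at 671 and 618 nm; 0% = plate median of compound wells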
ABHD5-PLIN5 inh = blocks binding of human ABHD5 to perilipin-5 | inhibition, % at 4 µM | 0.78% of 360,000 active | Split G. princeps luciferase complementation, luminescence, 4 h;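 active = inhibition above the mean inhibition across every tested compound plus 3 SD, cut at about 22% in these data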;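 note: 0% = DMSO only wells and the 100% control is not disclosed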
IN multimer up = HIV-1 integrase multimerization activation, counter-screen; shares compounds with LEDGF integ inh; TR-FRET HIV-1 integrase multimerization, biochemical; activation, % at 7.7 µM; 17% of 2,000 active; AID 1053131; in the data active = activation above about 8.9%
TRFRET interf = TR-FRET optical interference, LEDGF/p75 integration counter-screen; shares compounds with LEDGF integ inh; TR-FRET optical interference counterscreen, HIV-1 IN multimerization; inhibition, % at 7.7 µM; 2,000 tested, under 10 active;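 active = inhibition above the mean over all tested compounds plus 3 SD, which no compound reached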;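 note: 0% = integrase with antibodies and DMSO and 100% = antibodies without integrase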
IN-LEDGF confirm = LEDGF/p75-dependent HIV-1 integration inhibition, confirmation; 36% of 2,000 active; inhibition, % at 3.7 µM; shares compounds with LEDGF integ inh; TR-FRET LEDGF/p75-dependent HIV-1 integration, biochemical; in the data active = inhibition above about 14%
Starred values were filed as active, the others as inactive; nt = no result shown; ! = not confirmed by another sample.

SMILES	PRMT1 FP inh	MBD2 inh	UHRF1 MBD2 ctr	RBBP9 inhibitor	LEDGF integ inh	ABHD5-PLIN5 inh	IN multimer up	TRFRET interf	IN-LEDGF confirm
Cc1oc2c(c(=O)c1C)C(=O)CC(c1ccccc1)C2 (stereo not drawn)	0	-9	-2	-3	-2	-7	nt	nt	nt
CC(=O)Nc1ccc(-c2ccnc3c2CC(C(=O)Nc2ccc(Cl)c(C(F)(F)F)c2)O3)cc1 (stereo not drawn)	-1	-1	1	nt	37*	-1	0	-1	-1
CN(c1cccc(NC(=O)CCSc2ccccc2)c1)S(C)(=O)=O	-2	-4	-5	-7	2	-5	nt	nt	nt
CC1CC(C)CN(C(=O)COC(=O)c2cccc(S(=O)(=O)N(C)c3ccccc3)c2)C1 (stereo not drawn)	4	5	0	nt	1	3	nt	nt	nt
COc1ccc(/C=N/n2c(-c3cccs3)n[nH]c2=S)cc1	11	-2	-4	-9	-1	-13	nt	nt	nt
Cc1ccc(N2C(=O)N(CC(=O)Nc3cccc(C)c3C)C(=O)C2C)cc1 (stereo not drawn)	0	-3	-1	nt	15*	4	0	-1	-6
CCCCN1C(=O)C(=Nc2cccc3cnccc23)c2ccccc21	-1	-17	-4	-3	16*	-1	1	-6	23*
C#CCN1C(=O)[C@]2(OCCC=C[C@H]2C)c2cc(OC)ccc21	-1	2	-2	nt	2	nt	nt	nt	nt
CO[C@@]12[C@@H]3N[C@@H]3CN1C1=C(C(=O)C(N)=C(C)C1=O)[C@@H]2COC(N)=O	8	-2	9	nt	15*	-5	4	-20	7
O=C1C=C(O)c2[nH]c(=O)ccc2C1=O	6	-10	10	nt	26*	-14	30*	-106	51*
Nc1[nH]c(C(=O)c2ccccc2)c(-c2ccccn2)c1C(=O)c1c[nH]c2ccccc12	1	2	-3	nt	0	nt	nt	nt	nt
COC(=O)c1cccc(OC[C@@H](O)CN2CCC(C(O)(c3ccccc3)c3ccccc3)CC2)c1	1	2	2	nt	8	nt	nt	nt	nt
Cc1cc(C)c(C)c(S(=O)(=O)N2CCSCC2)c1C	-2	-2	0	nt	2	-4	nt	nt	nt
O=C1S/C(=C/c2ccc(N3CCOCC3)o2)C(=O)N1Cc1ccc(F)cc1	5	8	3	0	-1	12	nt	nt	nt
CC(C)N(CCNS(=O)(=O)c1ccc(Cl)cc1)C(C)C	1	3	-2	2	0	5	nt	nt	nt
Cc1ccc(N=Cc2cc3c(cc2O)OC(N)=C(C#N)C3c2ccccc2)cc1 (stereo not drawn)	0	-2	-1	-1	30*	-2	4	-18	15*
COc1ccc(C(c2nnnn2C(C)(C)C)N2CCN(c3nc4ccccc4s3)CC2)cc1 (stereo not drawn)	-3	-4	0	-10	0	1	nt	nt	nt
N#Cc1cccc(Cn2ccc3ccc(-c4ccc5ccn(Cc6ccccc6)c5c4)cc32)c1	5	-1	0	nt	7	nt	nt	nt	nt
CC(C)NC(=O)N(C)C[C@@H]1Oc2ccc(NC(=O)Nc3ccc(C(F)(F)F)cc3)cc2CC(=O)N([C@H](C)CO)C[C@@H]1C	3	2	-2	nt	14*	6	0	-2	-4
CCOC(=O)c1c2c(n(Cc3ccccc3)c1C)C(=O)C(=O)c1ccccc1-2	0	-9	2	nt	17*	-34	3	-9	72*
C[C@@H]1COc2cccc(N3CCCC3)c2S(=O)(=O)N1	0	0	-2	nt	-2	nt	nt	nt	nt
COc1cc(C2C(C#N)=C(N)Oc3cc(C)oc(=O)c32)cc2c1OCO2 (stereo not drawn)	5	9	42*	-4	20*	0	3	-14	14*
CN(C)c1ccc(N2C(=O)CSC2=S)cc1	23*	1	0	4	21*	-22	2	-12	6
Cn1cc(Cl)c(-c2n[nH]c(=S)n2-c2ccc(F)cc2)n1	0	-1	-1	-10	28*	-5	-1	4	-6
C[C@H]1C(C(=O)N(C)C2CCCCC2)=Cc2c(n(-c3ccc(F)cc3)c(=O)n2CCCOc2ccccc2)C=C1c1ccccc1	2	4	1	nt	44*	nt	0	-1	17*
SMILES	PRMT1 FP inh	MBD2 inh	UHRF1 MBD2 ctr	RBBP9 inhibitor	LEDGF integ inh	ABHD5-PLIN5 inh	IN multimer up	TRFRET interf	IN-LEDGF confirm
O=C(NCc1cccnc1)C(=O)NCC1CCCO1 (stereo not drawn)	-1	2	1	-1	-3	-3	nt	nt	nt
CC1SC(=S)N(c2ccc(N(C)C)cc2)C1=O (stereo not drawn)	9	-9	0	nt	20*	-33	1	-3	0
Cc1ccccc1NC(=S)NNC(=O)c1csc2c1CCC(C)C2 (stereo not drawn)	-3	-2	-2	-3	51*	-1	0	-2	0
Cc1cc(C(=O)COC(=O)Cc2n[nH]c(=O)c3ccccc23)c(C)n1-c1cccc(C(F)(F)F)c1	0	-4	2	1	30*	0	0	2	11
CCc1ccc2c(c1)C(NC(C)=O)C(=O)N2CCN1CCOCC1 (stereo not drawn)	9	-9	-2	nt	15*	4	-1	3	33*
CCOC(=O)CC[C@@H]1CC[C@]2(CCCN(Cc3ccc(Cl)cc3)C2)O1	-1	-1	1	nt	-1	nt	nt	nt	nt
Cc1ccc(C(=O)C(C)OC(=O)CNS(=O)(=O)c2ccc(C)cc2)cc1 (stereo not drawn)	3	3	1	nt	0	1	nt	nt	nt
O=C(Nc1c(-c2ccccc2)nc2ncccn12)c1ccccc1	1	5	-1	nt	-2	nt	nt	nt	nt
Cc1ccc(C(=O)CC(SCC(=O)O)c2ccc([N+](=O)[O-])cc2)cc1 (stereo not drawn)	4	-3	1	-6	-2	11	nt	nt	nt
COc1cc(/C=C2/SC(=S)N(CC(=O)Nc3nc4ccccc4s3)C2=O)cc(OC)c1OC	5	0	-1	-4	-4	-18	nt	nt	nt
Cn1ccnc1SCC(=O)c1cc2ccccc2o1	9	-4	-4	-7	25*	-12	7	-25	7

From PubChem
